Test results: ChEMBL document CHEMBL1138232, “Optimization of naphthalimide-imidazoacridone with potent antitumor activity leading to clinical candidate (HKH40A, RTA 502)” (J Med Chem, 2007)

Experiments:
[1] = Growth inhibition of human Hep3B cells after 5 days by MTT assay; format: functional, Hep 3B2; details: 120 h
Procedure, shortened: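 MTT assay after 5 day continuous exposure. GI50, TGI and LC50 calculated from the MTT data. Means ± SD of at least three independent experiments; coefficients of variation 10-20%. Compounds used as tri(methanesulfonate) salts.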

NCI-H23 = assay: Antitumor activity against human NCI-H23 cells after 48 hrs; format: functional; details: NCI-H23, 48 h
Procedure, shortened: (§1)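 Tested in the NCI 60 human tumour cell line screen, with continuous drug exposure for 48 h. Values include LC50 derived from the screen.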

SF-268 = assay: Antitumor activity against human SF268 cells after 48 hrs; format: functional; details: SF-268, 48 h; procedure, shortened: as §1
OVCAR-4 = assay: Antitumor activity against human OVCAR4 cells after 48 hrs; format: functional; details: OVCAR-4, 48 h; procedure, shortened: as §1
SN12C = assay: Antitumor activity against human SN12C cells after 48 hrs; format: functional; procedure, shortened: as §1
PC-3 = assay: Antitumor activity against human PC3 cells after 48 hrs; format: functional; details: PC-3, 48 h; procedure, shortened: as §1
[2] = read-out: Log LC50 (the source's name) (converted)

COc1ccc2c(c1)c(=O)c1c(NCCCN3CCN(CCCN4C(=O)c5cccc6cc([N+](=O)[O-])cc(c56)C4=O)CC3)ccc3ncn2c31.CS(=O)(=O)O
GI50 [1]: 2.5 nM | CC50 ([1]; read-out: LC50 (the source's name)): 50 nM | GI50 (NCI-H23): 20.4 nM | CC50 (NCI-H23; [2]): > 1000 nM | TGI (NCI-H23; read-out: Log TGI (converted)): > 1000 nM | GI50 (SF-268): 10.2 nM | CC50 (SF-268; [2]): > 1000 nM | TGI (SF-268; read-out: Log TGI (converted)): > 1000 nM | GI50 (OVCAR-4): 4.9 nM | CC50 (OVCAR-4; [2]): > 1000 nM | TGI (OVCAR-4; read-out: Log TGI (converted)): 87.1 nM | GI50 (SN12C): 2.51 nM | CC50 (SN12C; [2]): > 1000 nM | TGI (SN12C; read-out: Log TGI (converted)): > 1000 nM | GI50 (PC-3): 3.09 nM | CC50 (PC-3; [2]): > 1000 nM | TGI (PC-3; read-out: Log TGI (converted)): 339 nM
